Data reported in ChEMBL document CHEMBL3779767, “Identification of potent and selective MTH1 inhibitors” (Bioorg Med Chem Lett, 2016).
Activity calls are given as the source filed them.

Assays:
[1] = molecular target: Phosphatidylinositol 4-phosphate 3-kinase C2 domain-containing subunit beta (Homo sapiens) (UniProt O00750); assay: Inhibition of partial length human PIK3C2beta expressed in mammalian system at 1 uM
Summary of the method: (§1)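 Single-concentration screen across a panel of 97 kinases, with the test compound at 1 uM.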

[2] = molecular target: Receptor-type tyrosine-protein kinase FLT3 (Homo sapiens) (UniProt P36888); assay: Inhibition of partial length human FLT3 expressed in bacterial system at 1 uM
Summary of the method: (§2)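 Single-point screen within a 97-kinase profiling panel, with the test compound at 1 µM.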

[3] = system: HMEC; assay: Cytotoxicity against human HMEC cells assessed as change in phenotypic response up to 50 uM; type: cell-based
[4] = molecular target: Activin receptor type-1B (Homo sapiens) (UniProt P36896); assay: Inhibition of partial length human ACVR1B expressed in bacterial system at 1 uM; summary of the method: as §2
[5] = molecular target: Tyrosine-protein kinase ABL1 (Homo sapiens) (UniProt P00519); assay: Inhibition of partial length human ABL1 phosphorylation expressed in mammalian system at 1 uM; summary of the method: as §2
[6] = molecular target: Fibroblast growth factor receptor 2 (Homo sapiens) (UniProt P21802); assay: Inhibition of partial length human FGFR2 expressed in bacterial system at 1 uM; summary of the method: as §2
[7] = Half life in human liver microsomes; type: ADME
Summary of the method: (§3)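 Incubated with human or mouse liver microsomes; the read-out was intrinsic clearance alongside half-life, given in hours.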

[8] = Half life in mouse liver microsomes; type: ADME; summary of the method: as §3
[9] = molecular target: Phosphatidylinositol 4,5-bisphosphate 3-kinase catalytic subunit alpha isoform (Homo sapiens) (UniProt P42336); assay: Inhibition of partial length human PIK3Calpha expressed in mammalian system at 1 uM; summary of the method: as §1
[10] = molecular target: Proto-oncogene tyrosine-protein kinase Src (Homo sapiens) (UniProt P12931); assay: Inhibition of partial length human SRC expressed in bacterial system at 1 uM; summary of the method: as §1
[11] = molecular target: Serine/threonine-protein kinase DCLK1 (Homo sapiens) (UniProt O15075); assay: Inhibition of partial length human DCAMKL1 expressed in mammalian system at 1 uM; summary of the method: as §2
[12] = molecular target: Tyrosine-protein kinase ABL1 (Homo sapiens) (UniProt P00519); assay: Inhibition of partial length human ABL1 expressed in mammalian system at 1 uM; summary of the method: as §2
[13] = molecular target: Proto-oncogene tyrosine-protein kinase receptor Ret (Homo sapiens) (UniProt P07949); assay: Inhibition of partial length human RET expressed in bacterial system at 1 uM; summary of the method: as §1
[14] = system: A549; assay: Antiproliferative activity against human A549 cells assessed as change in phenotypic response measured after prolonged treatment; type: functional, cell-based
[15] = molecular target: Casein kinase I isoform delta (Homo sapiens) (UniProt P48730); assay: Inhibition of partial length human CSNK1D expressed in bacterial system at 1 uM; summary of the method: as §2
[16] = system: SW480; assay: Antiproliferative activity against human SW480 cells assessed as change in phenotypic response measured after prolonged treatment; type: functional, cell-based
[17] = molecular target: Fibroblast growth factor receptor 3 (Homo sapiens) (UniProt P22607); assay: Inhibition of partial length human FGFR3 expressed in bacterial system at 1 uM; summary of the method: as §2
[18] = molecular target: Receptor tyrosine-protein kinase erbB-2 (Homo sapiens) (UniProt P04626); assay: Inhibition of partial length human ERBB2 expressed in mammalian system at 1 uM
Summary of the method: (§4)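 Single-concentration screen at 1 µM test concentration, run as part of a commercial binding/activity profiling panel covering 97 kinases.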

[19] = molecular target: Rho-associated protein kinase 2 (Homo sapiens) (UniProt O75116); assay: Inhibition of partial length human ROCK2 expressed in mammalian system at 1 uM; summary of the method: as §1
[20] = molecular target: Cyclin-dependent kinase 16 (Homo sapiens) (UniProt Q00536); assay: Inhibition of partial length human PCTK1 expressed in mammalian system at 1 uM; summary of the method: as §1
[21] = system: NCI-H358; assay: Antiproliferative activity against human NCI-H358 cells assessed as change in phenotypic response up to 50 uM; type: functional, cell-based
[22] = system: SAOS-2; assay: Antiproliferative activity against human Saos2 cells assessed as change in phenotypic response measured after prolonged treatment; type: functional, cell-based
[23] = molecular target: NUAK family SNF1-like kinase 2 (Homo sapiens) (UniProt Q9H093); assay: Inhibition of partial length human SNARK expressed in mammalian system at 1 uM; summary of the method: as §1
[24] = system: U2OS; assay: Antiproliferative activity against human U2OS cells assessed as change in phenotypic response up to 50 uM; type: functional, cell-based
[25] = molecular target: Inhibitor of nuclear factor kappa-B kinase subunit beta (Homo sapiens) (UniProt O14920); assay: Inhibition of partial length human IKKbeta expressed in mammalian system at 1 uM; summary of the method: as §2
[26] = molecular target: Angiopoietin-1 receptor (Homo sapiens) (UniProt Q02763); assay: Inhibition of partial length human TIE2 expressed in bacterial system at 1 uM; summary of the method: as §1
[27] = molecular target: Vascular endothelial growth factor receptor 2 (Homo sapiens) (UniProt P35968); assay: Inhibition of partial length human VEGFR2 expressed in mammalian system at 1 uM; summary of the method: as §1
[28] = system: Mast/stem cell growth factor receptor Kit (Homo sapiens), P10721 [D816V]; assay: Inhibition of partial length human KIT D816V mutant expressed in bacterial system at 1 uM; summary of the method: as §4
[29] = molecular target: RAC-alpha serine/threonine-protein kinase (Homo sapiens) (UniProt P31749); assay: Inhibition of partial length human AKT1 expressed in bacterial system at 1 uM; summary of the method: as §2
[30] = molecular target: Serine/threonine-protein kinase ULK2 (Homo sapiens) (UniProt Q8IYT8); assay: Inhibition of partial length human ULK2 expressed in mammalian system at 1 uM; summary of the method: as §1
[31] = molecular target: Mitogen-activated protein kinase 8 (Homo sapiens) (UniProt P45983); assay: Inhibition of partial length human JNK1 expressed in mammalian system at 1 uM; summary of the method: as §2
[32] = molecular target: Casein kinase I isoform gamma-2 (Homo sapiens) (UniProt P78368); assay: Inhibition of partial length human CSNK1G2 expressed in bacterial system at 1 uM; summary of the method: as §2
[33] = system: U2OS; assay: Antiproliferative activity against human U2OS cells assessed as change in phenotypic response measured after prolonged treatment; type: functional, cell-based
[34] = Solubility of the compound in PBS at pH 7; type: physicochemical
Summary of the method: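 Aqueous solubility was determined in sodium phosphate buffer at pH 7.0.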

[35] = molecular target: MAP kinase-interacting serine/threonine-protein kinase 1 (Homo sapiens) (UniProt Q9BUB5); assay: Inhibition of partial length human MKNK1 expressed in mammalian system at 1 uM; summary of the method: as §1
[36] = molecular target: Serine/threonine-protein kinase RIO2 (Homo sapiens) (UniProt Q9BVS4); assay: Inhibition of partial length human RIOK2 expressed in mammalian system at 1 uM; summary of the method: as §1
[37] = molecular target: MAP kinase-interacting serine/threonine-protein kinase 2 (Homo sapiens) (UniProt Q9HBH9); assay: Inhibition of partial length human MKNK2 expressed in mammalian system at 1 uM; summary of the method: as §1
[38] = molecular target: RAF proto-oncogene serine/threonine-protein kinase (Homo sapiens) (UniProt P04049); assay: Inhibition of partial length human RAF1 expressed in bacterial system at 1 uM; summary of the method: as §1
[39] = molecular target: TGF-beta receptor type-1 (Homo sapiens) (UniProt P36897); assay: Inhibition of partial length human TGFBR1 expressed in bacterial system at 1 uM; summary of the method: as §1
[40] = Cytotoxicity against human 293T cells assessed as change in phenotypic response up to 50 uM; type: cell-based; settings: hek-293t
[41] = molecular target: Tyrosine-protein kinase JAK3 (Homo sapiens) (UniProt P52333); assay: Inhibition of partial length human JAK3 JH1 catalytic domain expressed in mammalian system at 1 uM; summary of the method: as §2

Tyrosine-protein kinase ABL1 (Homo sapiens), sequence (P00519 whole entry): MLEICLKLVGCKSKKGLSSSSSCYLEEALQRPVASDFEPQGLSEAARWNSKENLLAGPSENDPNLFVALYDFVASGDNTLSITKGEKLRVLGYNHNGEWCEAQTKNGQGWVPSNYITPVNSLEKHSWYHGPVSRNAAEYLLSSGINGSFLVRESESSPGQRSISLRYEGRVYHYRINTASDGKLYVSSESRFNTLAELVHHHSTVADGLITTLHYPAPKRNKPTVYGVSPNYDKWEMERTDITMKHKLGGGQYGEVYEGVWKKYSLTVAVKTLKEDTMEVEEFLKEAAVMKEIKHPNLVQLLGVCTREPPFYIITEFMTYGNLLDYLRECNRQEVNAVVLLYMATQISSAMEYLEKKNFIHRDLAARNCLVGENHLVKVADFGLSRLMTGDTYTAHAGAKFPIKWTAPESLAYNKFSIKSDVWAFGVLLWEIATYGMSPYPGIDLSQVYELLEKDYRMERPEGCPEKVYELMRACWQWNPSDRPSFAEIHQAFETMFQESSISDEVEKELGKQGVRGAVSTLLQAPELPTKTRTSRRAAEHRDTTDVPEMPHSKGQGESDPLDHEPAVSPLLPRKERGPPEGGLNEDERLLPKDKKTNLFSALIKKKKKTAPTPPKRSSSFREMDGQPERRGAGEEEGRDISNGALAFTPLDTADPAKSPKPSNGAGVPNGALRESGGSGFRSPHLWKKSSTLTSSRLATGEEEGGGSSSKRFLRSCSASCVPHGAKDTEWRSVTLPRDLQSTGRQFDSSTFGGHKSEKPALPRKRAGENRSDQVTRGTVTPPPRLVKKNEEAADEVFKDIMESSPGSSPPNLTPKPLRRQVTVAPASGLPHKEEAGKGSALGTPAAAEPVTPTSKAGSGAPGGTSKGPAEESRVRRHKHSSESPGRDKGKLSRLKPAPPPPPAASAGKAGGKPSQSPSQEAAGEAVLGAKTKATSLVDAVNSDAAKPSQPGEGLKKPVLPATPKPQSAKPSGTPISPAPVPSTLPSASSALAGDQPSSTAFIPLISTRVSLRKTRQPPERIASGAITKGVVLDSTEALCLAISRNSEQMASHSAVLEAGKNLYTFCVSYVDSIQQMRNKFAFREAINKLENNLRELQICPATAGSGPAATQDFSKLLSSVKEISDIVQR
TGF-beta receptor type-1 (Homo sapiens), sequence (P36897 whole entry): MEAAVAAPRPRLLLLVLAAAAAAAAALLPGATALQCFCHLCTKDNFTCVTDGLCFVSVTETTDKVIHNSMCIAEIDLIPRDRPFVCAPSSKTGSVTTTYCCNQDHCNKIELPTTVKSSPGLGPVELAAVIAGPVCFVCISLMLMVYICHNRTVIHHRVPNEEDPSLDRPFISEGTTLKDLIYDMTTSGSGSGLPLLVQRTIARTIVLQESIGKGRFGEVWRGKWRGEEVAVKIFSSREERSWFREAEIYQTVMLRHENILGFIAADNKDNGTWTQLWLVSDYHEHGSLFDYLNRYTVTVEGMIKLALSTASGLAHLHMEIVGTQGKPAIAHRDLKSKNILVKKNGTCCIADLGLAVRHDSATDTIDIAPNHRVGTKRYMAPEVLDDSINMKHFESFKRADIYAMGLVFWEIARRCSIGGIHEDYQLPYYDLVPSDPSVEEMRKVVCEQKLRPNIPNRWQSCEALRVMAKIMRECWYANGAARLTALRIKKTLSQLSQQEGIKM
Phosphatidylinositol 4,5-bisphosphate 3-kinase catalytic subunit alpha isoform (Homo sapiens), sequence (P42336 whole entry, canonical isoform): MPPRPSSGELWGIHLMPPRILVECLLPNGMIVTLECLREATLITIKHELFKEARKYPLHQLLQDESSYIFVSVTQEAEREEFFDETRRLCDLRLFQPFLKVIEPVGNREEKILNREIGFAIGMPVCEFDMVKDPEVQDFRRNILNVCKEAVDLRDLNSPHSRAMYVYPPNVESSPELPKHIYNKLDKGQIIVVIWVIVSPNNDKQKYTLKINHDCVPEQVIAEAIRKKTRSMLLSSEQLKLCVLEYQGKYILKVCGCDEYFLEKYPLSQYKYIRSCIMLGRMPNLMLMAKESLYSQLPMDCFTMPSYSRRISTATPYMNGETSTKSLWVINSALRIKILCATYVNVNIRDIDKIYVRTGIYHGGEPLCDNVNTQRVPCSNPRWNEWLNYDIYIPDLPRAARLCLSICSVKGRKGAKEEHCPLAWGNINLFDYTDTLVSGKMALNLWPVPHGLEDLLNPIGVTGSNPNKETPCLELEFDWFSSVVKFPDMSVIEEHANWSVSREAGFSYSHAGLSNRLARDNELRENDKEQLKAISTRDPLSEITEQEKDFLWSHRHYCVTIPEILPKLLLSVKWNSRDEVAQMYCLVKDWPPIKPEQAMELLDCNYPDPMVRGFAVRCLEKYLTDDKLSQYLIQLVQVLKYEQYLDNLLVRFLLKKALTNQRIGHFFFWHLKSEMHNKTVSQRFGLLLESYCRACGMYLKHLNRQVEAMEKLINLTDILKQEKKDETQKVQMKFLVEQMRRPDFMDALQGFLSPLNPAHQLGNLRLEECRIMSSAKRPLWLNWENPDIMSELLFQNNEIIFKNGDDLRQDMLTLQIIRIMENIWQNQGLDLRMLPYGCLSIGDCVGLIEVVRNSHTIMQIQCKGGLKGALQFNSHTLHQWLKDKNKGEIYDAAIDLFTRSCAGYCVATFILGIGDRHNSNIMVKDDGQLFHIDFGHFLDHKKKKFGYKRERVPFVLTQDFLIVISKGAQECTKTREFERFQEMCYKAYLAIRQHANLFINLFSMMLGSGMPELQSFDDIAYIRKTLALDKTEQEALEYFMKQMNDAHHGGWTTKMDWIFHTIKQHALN
Serine/threonine-protein kinase ULK2 (Homo sapiens), sequence (Q8IYT8 whole entry): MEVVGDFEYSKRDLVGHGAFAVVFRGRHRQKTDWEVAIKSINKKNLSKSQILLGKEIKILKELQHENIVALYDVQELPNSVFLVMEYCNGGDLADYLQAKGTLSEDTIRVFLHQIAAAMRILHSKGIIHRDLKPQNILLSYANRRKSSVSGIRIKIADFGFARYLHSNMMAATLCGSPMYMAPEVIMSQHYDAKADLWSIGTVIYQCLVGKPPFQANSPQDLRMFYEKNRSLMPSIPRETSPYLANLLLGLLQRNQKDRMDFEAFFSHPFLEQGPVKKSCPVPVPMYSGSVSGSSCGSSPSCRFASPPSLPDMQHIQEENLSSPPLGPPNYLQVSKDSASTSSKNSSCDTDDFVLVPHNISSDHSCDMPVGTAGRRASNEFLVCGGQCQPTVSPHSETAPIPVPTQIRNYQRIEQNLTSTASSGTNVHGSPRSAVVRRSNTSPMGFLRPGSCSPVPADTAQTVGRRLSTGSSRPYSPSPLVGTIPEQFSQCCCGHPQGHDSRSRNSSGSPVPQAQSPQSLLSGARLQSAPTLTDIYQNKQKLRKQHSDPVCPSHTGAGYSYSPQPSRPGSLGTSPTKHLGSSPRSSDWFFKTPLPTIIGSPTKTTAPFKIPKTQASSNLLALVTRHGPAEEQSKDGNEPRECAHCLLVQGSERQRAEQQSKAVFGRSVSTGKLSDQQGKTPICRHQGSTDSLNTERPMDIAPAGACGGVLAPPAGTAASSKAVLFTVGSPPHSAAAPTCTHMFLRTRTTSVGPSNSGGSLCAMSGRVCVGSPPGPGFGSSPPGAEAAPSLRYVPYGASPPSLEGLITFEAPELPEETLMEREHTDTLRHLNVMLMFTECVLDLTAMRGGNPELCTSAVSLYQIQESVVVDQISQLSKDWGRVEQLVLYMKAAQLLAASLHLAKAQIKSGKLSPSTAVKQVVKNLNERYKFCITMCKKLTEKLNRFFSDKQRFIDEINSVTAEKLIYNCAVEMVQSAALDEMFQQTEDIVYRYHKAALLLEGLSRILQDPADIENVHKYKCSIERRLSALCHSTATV
RAC-alpha serine/threonine-protein kinase (Homo sapiens), sequence (P31749 whole entry): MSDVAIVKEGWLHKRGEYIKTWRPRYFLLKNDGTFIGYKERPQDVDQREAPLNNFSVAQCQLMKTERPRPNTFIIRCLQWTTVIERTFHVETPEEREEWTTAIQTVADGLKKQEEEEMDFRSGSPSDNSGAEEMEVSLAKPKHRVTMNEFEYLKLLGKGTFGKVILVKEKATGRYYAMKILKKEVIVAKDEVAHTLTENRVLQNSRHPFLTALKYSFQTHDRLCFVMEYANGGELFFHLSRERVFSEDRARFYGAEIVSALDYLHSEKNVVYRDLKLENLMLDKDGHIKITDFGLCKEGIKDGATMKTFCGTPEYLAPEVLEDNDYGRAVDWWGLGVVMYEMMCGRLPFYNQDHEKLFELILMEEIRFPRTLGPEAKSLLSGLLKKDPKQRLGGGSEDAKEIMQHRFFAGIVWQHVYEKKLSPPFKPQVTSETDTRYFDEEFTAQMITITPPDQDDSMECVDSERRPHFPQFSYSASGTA
Proto-oncogene tyrosine-protein kinase Src (Homo sapiens), sequence (P12931 2-536 limits assumed): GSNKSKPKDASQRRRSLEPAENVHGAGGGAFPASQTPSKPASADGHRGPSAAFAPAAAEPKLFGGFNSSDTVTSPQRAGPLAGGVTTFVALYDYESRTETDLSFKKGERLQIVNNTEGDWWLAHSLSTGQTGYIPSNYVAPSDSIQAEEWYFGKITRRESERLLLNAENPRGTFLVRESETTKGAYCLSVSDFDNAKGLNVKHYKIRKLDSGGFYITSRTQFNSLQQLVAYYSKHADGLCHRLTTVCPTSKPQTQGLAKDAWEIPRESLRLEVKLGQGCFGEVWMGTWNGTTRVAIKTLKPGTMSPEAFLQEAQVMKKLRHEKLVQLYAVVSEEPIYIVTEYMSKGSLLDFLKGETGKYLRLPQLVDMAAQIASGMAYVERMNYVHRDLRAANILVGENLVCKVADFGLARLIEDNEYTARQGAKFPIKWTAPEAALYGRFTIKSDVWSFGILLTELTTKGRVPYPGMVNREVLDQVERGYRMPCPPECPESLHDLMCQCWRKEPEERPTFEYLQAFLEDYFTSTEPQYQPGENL

Cc1cnc(N)nc1OCC(C)(C)CO
Non-toxic: Activity [3] | Activity [40]
inactive: inhibition [1] | inhibition [2] | inhibition [4] | inhibition [5] | inhibition [6] | inhibition [9] | inhibition [10] | inhibition [11] | inhibition [12] | inhibition [13] | Activity [14] | inhibition [15] | Activity [16] | inhibition [17] | inhibition [18] | inhibition [19] | inhibition [20] | Activity [21] | Activity [22] | inhibition [23] | Activity [24] | inhibition [25] | inhibition [26] | inhibition [27] | inhibition [28] | inhibition [29] | inhibition [30] | inhibition [31] | inhibition [32] | Activity [33] | inhibition [35] | inhibition [36] | inhibition [37] | inhibition [38] | inhibition [39] | inhibition [41]
75.6 µM: solubility [34]
1.5 h: half-life [8]
5.5 h: half-life [7]
